Here are results for two compounds from ChEMBL document CHEMBL2169753, “Pharmacophore-based virtual screening and biological evaluation of small molecule inhibitors for protein arginine methylation” (J Med Chem, 2012).

One may read the IC50 as the concentration at which inhibition is half-maximal. The Kd is a measure of binding affinity in units of concentration.

Assay [1] deals with LNCaP. In words: Inhibition of cell proliferation of human LNCAP cells in regular medium after 3 days. The class given is functional. The procedure, abridged:
(§1)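 LNCaP C-81 cells (passage 80–120) grown in phenol red-positive RPMI 1640 with 5% FBS, 2 mM glutamine, 50 µg/ml gentamicin at 37°C, 5% CO2. Plated at 2×10³ cells/well for 3 days, then exposed to compound (DMSO stock diluted 1000×; DMSO-matched controls) for 3 days. Cells counted with an image-based counter and normalized to control. Three independent experiments in triplicate, mean ± SD.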

Assay [2] addresses T1, Histone-arginine methyltransferase CARM1 (Homo sapiens) (UniProt Q86X55).
T1 sequence (whole entry): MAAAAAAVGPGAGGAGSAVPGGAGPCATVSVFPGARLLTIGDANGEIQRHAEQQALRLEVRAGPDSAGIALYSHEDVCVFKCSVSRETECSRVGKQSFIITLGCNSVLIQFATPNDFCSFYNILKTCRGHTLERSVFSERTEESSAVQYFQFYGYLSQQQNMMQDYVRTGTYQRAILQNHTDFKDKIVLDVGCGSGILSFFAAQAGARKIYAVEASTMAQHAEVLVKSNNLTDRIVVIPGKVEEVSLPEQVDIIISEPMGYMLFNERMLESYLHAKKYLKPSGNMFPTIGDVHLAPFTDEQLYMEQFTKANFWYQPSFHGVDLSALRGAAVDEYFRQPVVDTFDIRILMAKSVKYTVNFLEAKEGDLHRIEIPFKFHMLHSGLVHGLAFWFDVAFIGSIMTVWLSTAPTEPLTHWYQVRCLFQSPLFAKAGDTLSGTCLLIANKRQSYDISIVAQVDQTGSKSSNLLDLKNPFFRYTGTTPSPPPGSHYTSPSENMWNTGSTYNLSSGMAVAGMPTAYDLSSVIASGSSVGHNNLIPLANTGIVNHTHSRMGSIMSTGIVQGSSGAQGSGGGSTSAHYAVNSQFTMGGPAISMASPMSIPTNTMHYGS
In words: Inhibition of His6x-tagged PRMT4 expressed in Escherichia coli BL21 (DE3) using Histone H3(1-31) substrate in the presence of [14C] SAM assessed as residual activity at 30 uM by liquid scintillation counting. The gist of the method: (§2)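 Recombinant PRMT4 (0.3 µM) with H3(1-31) at 400 µM, or PRMT5 (1 µM) with H4(1-20) at 2 µM. Substrate and 5 µM [14C]-SAM preincubated 5 min in 50 mM HEPES pH 8.0, 10 mM NaCl, 1 mM DTT at 30°C before enzyme was added. Reactions run 2 h (PRMT4) or 6 h 30 min (PRMT5), with or without 30 µM compound in 2% DMSO. Stopped on P81 paper, washed with NaHCO3, counted by scintillation. Activity normalized to no-inhibitor control.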

Assay [3] addresses Histone acetyltransferase p300 (Homo sapiens, UniProt Q09472). Briefly: Inhibition of recombinant p300 HAT domain using Histone H4(1-20) substrate assessed as inhibition of histone acetyltransferase activity after 10 mins by liquid scintillation counting. The procedure, abridged: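 p300 HAT domain (residues 1287–1666), 0.03 µM, incubated with 10 µM H4-20, 5 µM [14C]-acetyl CoA and increasing compound in 50 mM HEPES pH 8.0, 50 mM NaCl, 0.5 mM DTT, 1 mM EDTA at 30°C for 10 min. Stopped on P81 paper and counted by liquid scintillation. Fractional activity plotted against concentration to give IC50.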

Assay [4] deals with T2, Histone H4 (Homo sapiens, UniProt P62805). In words: Binding affinity to fluorescein-labeled Histone H4(1-20) assessed as peptide fluorescence quenching by spectrofluorometry. The procedure, abridged: (§3)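 H4(1-20) peptide bearing fluorescein on a Dpr residue, 1 µM, in 50 mM HEPES pH 8.0, 10 mM NaCl, 1 mM DTT at 30°C. Titrated with compound from 1 to 100 µM. Excitation 498 nm; emission intensity followed at 523–524 nm. Kd taken from the fluorescence titration.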

Assay [5] has as its target T2, Histone H4. In words: Binding affinity to fluorescein-labeled Histone H4(1-20) by spectrofluorometry. The gist of the method:
as §3

The target of assay [6] is Protein arginine N-methyltransferase 5 (Homo sapiens) (UniProt O14744). In words: Inhibition of His6x-tagged PRMT5 expressed in Escherichia coli BL21 (DE3) using Histone H4(1-20 substrate in the presence of [14C] SAM assessed as residual activity at 30 uM by liquid scintillation counting. The gist of the method:
as §2

The subject of assay [7] is LNCaP. Briefly: Antiproliferative activity against human LNCAP cells in regular medium after 3 days. The class given is functional, cell-based. The procedure, abridged:
as §1

In assay [8] the test system is LNCaP. Briefly: Inhibition of cell proliferation of human LNCAP cells in steroid reduced condition after 3 days. The assay is classed as functional. The gist of the method: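 C-81 cells (passage 80–120) plated at 2×10³ cells/well for 3 days, then starved 2 days in phenol red-free RPMI 1640 with 5% charcoal/dextran-treated FBS, 2 mM glutamine, 50 µg/ml gentamicin and 1 nM DHT. Refed with this medium, then treated for 3 days (solvent controls). Cells counted and normalized to control. Three independent experiments in triplicate, mean ± SD.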

SMILES strings stand for the structures. Active and inactive are the calls of the source. The calls are words filed in the database; no cut-off is given here.

Sequence of Histone acetyltransferase p300 (Q09472 whole entry, the tested form may be a part): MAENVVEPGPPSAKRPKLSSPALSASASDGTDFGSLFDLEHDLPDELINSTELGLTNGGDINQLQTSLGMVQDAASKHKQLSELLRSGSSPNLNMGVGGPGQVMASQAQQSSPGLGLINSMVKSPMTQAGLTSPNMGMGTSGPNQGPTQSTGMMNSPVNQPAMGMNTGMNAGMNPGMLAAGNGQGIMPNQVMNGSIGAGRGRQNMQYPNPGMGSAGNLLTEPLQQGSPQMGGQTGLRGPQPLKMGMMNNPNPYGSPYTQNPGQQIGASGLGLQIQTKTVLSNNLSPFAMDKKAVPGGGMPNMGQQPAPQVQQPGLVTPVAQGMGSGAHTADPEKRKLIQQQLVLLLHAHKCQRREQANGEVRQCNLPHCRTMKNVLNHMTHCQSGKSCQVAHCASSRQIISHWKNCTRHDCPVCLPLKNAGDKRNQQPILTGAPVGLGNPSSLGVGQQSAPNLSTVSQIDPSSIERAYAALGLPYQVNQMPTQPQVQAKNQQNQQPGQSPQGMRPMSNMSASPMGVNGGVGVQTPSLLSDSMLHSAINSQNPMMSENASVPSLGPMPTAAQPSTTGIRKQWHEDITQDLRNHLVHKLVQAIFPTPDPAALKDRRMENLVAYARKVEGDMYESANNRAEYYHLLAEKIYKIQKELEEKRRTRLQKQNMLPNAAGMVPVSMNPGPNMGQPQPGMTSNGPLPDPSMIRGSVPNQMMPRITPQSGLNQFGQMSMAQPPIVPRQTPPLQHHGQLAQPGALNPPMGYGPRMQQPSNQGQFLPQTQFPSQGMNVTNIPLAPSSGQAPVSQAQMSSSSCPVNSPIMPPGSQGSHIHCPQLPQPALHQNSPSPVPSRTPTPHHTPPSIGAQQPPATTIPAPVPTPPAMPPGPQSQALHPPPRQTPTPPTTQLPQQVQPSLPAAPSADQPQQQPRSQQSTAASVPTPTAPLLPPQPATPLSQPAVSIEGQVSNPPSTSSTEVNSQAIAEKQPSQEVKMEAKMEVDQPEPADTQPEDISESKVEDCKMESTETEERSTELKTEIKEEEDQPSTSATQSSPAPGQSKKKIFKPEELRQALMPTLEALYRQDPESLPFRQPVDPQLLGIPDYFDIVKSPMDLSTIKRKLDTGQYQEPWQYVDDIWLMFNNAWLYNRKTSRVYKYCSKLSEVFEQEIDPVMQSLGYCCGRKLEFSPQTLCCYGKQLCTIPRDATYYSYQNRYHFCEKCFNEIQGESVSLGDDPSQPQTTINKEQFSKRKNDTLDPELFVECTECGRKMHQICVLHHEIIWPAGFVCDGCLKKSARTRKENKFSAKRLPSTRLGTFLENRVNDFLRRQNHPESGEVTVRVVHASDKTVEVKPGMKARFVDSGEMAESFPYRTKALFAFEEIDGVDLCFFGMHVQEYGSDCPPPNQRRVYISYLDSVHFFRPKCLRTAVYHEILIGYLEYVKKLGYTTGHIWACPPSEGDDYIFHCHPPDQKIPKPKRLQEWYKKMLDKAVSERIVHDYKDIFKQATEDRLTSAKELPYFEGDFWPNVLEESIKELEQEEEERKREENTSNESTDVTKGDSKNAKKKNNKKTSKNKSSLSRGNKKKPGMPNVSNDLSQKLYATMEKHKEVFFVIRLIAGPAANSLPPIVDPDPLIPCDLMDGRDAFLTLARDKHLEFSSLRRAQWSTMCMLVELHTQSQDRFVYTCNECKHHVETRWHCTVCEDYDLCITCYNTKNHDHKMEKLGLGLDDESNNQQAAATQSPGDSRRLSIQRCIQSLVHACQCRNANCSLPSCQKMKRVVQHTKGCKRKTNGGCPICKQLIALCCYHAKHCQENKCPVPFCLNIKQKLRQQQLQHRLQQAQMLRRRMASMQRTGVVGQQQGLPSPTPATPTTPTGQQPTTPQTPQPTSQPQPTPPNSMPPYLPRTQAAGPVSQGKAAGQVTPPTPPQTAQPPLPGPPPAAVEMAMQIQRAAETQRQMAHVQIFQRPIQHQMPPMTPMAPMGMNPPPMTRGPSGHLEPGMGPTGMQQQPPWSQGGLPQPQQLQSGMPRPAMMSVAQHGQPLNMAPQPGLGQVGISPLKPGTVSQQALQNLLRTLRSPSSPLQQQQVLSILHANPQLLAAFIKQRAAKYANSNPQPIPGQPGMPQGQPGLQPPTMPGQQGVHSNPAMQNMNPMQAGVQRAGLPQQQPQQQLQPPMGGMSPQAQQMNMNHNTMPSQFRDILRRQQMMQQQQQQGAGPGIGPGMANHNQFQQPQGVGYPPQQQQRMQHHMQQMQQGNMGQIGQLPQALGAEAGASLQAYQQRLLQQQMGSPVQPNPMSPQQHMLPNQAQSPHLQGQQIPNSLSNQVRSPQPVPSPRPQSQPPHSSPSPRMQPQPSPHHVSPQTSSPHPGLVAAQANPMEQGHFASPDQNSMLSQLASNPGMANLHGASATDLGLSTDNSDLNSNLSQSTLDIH
Sequence of Protein arginine N-methyltransferase 5 (Homo sapiens) (O14744 whole entry): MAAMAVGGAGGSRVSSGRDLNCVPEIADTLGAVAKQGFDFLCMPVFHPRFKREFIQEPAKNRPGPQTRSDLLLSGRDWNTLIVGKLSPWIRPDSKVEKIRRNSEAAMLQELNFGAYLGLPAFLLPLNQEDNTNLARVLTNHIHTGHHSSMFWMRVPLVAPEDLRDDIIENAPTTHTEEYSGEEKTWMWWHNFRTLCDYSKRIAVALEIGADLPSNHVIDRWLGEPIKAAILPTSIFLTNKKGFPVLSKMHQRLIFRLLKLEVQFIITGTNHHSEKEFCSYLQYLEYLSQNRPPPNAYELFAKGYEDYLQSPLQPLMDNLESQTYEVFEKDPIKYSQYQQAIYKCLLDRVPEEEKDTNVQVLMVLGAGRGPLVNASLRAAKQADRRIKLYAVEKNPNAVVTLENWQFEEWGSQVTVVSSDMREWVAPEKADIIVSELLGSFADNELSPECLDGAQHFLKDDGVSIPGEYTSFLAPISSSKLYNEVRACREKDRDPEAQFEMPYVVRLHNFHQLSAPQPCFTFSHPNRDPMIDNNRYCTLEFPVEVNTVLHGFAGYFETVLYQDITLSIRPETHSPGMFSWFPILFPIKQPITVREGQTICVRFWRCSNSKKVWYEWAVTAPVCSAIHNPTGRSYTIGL

In the case of `O=C(c1ccc(O)c(NC(=O)c2cccc3ccccc23)c1)c1ccc(O)c(NC(=O)c2cccc3ccccc23)c1`, in assay [1], the “inhibition (INH)” value came to 32%. In addition, in assay [2], the Activity was determined as 38%. In assay [3], the IC50 worked out at 15.2 µM and the inhibition result is “Dose-dependent effect”. Further, the result in assay [4] was Active. Besides, binding in assay [5] was characterised by a dissociation constant (Kd) of 23.8 µM. Moreover, the Activity in assay [6] came to 20%.

Regarding `O=C(NN=C1C=CC(=NOS(=O)(=O)c2ccccc2)C=C1)c1cc2ccccc2cc1O`, the results for the “inhibition (INH)” value in assay [1] and in assay [8] were 70% and 30%, respectively. For the same compound, the inhibition entry in assay [7] was “Dose-dependent effect”.
